# Screening results (PubChem BioAssay)
# In the library only some 1.8% were active in any assay of this set; here they are far more common.
# M5 antag: blocks acetylcholine activation of human M5 receptor. P08912. CHO-hM5 cells, Fluo-8 calcium fluorescence, ACh EC80. inhibition, % at 3 µM. actives 0.59% (n = 360,000). AID 624040;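 active = inhibition above a per-plate cutoff, the mean of that plate's test compounds plus 3 SD, cut at about 27% in these data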;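 note: 0% = acetylcholine EC80 with DMSO and 100% = DMSO without agonist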
# CHRM5 PAM: CHRM5 positive allosteric modulation. actives 0.3% (n = 360,000). P08912. activation, % at 3 µM. AID 624038. CHO-K1 hM5, Fluo-8 calcium, ACh EC20 PAM; 0% = ACh EC20, 100% = ACh EC100;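 active = activation above the run cutoff, the mean activation of all test compounds plus 3 SD, cut at about 18% in these data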
#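 System – CHO-K1 hM5 cells · Compound – 3 µM, single dose · Incubation – compound preincubation 140 s before EC20 acetylcholine addition · Technique – Fluo-8 calcium fluorescence · Measure – Max/basal fluorescence ratio as % of EC20–EC100 ACh window · Benchmarks – low control EC20 acetylcholine (0%), high control EC100 acetylcholine (100%) · Replication – singlicate, one well per test compound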
# CHRM4 antagonist: antagonists of human muscarinic M4 receptor (CHRM4). CHO-hM4 cells, ACh EC80, Fluo-8 calcium fluorescence. AID 624125. actives 0.73% (n = 360,000). inhibition, % at 3 µM;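 active = inhibition above its plate's cutoff, the mean inhibition of sample wells plus 3 SD, cut at about 27% in these data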;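 note: 0% = acetylcholine EC80 with DMSO and 100% = DMSO without agonist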
# Target sequence (P08173 whole entry, looked up): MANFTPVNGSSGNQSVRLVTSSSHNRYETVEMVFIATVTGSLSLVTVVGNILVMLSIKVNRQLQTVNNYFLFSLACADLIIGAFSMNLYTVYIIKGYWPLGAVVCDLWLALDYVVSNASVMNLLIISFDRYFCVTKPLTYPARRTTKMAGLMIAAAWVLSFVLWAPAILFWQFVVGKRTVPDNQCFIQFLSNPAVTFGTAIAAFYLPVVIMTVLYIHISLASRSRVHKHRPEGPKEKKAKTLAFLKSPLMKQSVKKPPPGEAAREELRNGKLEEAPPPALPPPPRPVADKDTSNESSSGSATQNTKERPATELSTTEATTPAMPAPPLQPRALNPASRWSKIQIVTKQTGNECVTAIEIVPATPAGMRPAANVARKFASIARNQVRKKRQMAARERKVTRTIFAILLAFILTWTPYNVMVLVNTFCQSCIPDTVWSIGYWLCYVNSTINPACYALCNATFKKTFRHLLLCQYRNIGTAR
# M4 PAM: CHRM4 positive allosteric modulation | P08173 | CHO-K1 hM4/Gqi5, Fluo-8 calcium fluorescence, ACh EC20; 0% = ACh EC20, 100% = maximal ACh | activation, % at 3 µM | AID 624126 | actives 0.4% (n = 360,000);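 active = activation above its plate's cutoff, the mean activation of sample wells plus 3 SD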
# CHRM5 agonist: CHRM5 agonism in calcium assay; P08912; CHO-K1 hM5 cells, Fluo-8 calcium fluorescence; 0% DMSO wells, 100% maximal acetylcholine response; activation, % at 3 µM; actives 0.19% (n = 360,000); AID 624037;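 active = activation above the run's mean over test compounds plus 3 SD, cut at about 23% in these data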;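 note: signal is peak over basal fluorescence ratio across the kinetic read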
# CHRM4 agonist: agonists of human muscarinic M4 receptor (CHRM4). AID 624127. activation, % at 3 µM. CHO-K1 hM4/Gqi5, Fluo-8 calcium fluorescence; vehicle 0%, full acetylcholine response 100%. actives 0.14% (n = 360,000). P08173;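 active = activation above the run mean over all test wells plus 3 SD, cut at about 32% in these data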;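 note: peak over basal fluorescence ratio per well then scaled between controls; 0% = DMSO wells and 100% = acetylcholine at EC100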
# The depositor's hits bear a star.
SMILES,M5 antag,CHRM5 PAM,CHRM4 antagonist,M4 PAM,CHRM5 agonist,CHRM4 agonist
COc1cc(C)nc(N(C)C(C)=O)n1,7,-8,-4,3,-1,0
CC(=O)/C(C[N+]1(C)CCCCC1)=N\O,43*,-23,34*,-17,-8,1
Cc1ccc(NC2SC(=O)N(Cc3cccc(C(=O)O)c3)C2=O)cc1 (configuration not stated),-1,23*,-5,1,-1,0
CC(C)[C@H](NC(=O)C1CCN(S(=O)(=O)c2ccccc2)CC1)C(=O)NCc1ccccc1,-13,13,-11,15*,-2,0
CNCCCN1c2ccccc2CCc2ccccc21,85*,-19,36*,-19,1,10
CC1(C)CC(=O)C(=Cc2cn(CCC#N)nc2-c2ccc(Cl)cc2)C(=O)C1,-5,4,-6,20*,-4,1
O=C(CN1C(=O)c2ccccc2S1(=O)=O)c1ccc2c(c1)OCCCO2,0,2,0,-4,-4,6
O=C(NCC1CCCCC1)c1cc(-c2cc(F)ccc2OCC2CCCO2)n[nH]1 (configuration not stated),-1,-7,-15,2,-2,4
CCc1nc2ccc(C(=O)N3CCCCC3)cn2c1N(C)CCCc1ccccc1,2,-16,33*,-11,-3,5
O=C(NCc1ccco1)c1ccc2c(=O)n(Cc3ccco3)c(SCC(=O)N3CCCC3)nc2c1,1,0,42*,-30,2,-3
Cc1sc2ncnc(Nc3ccccc3)c2c1C,-17,3,3,10,-11,0
COC(=O)c1cc(C(=O)c2cccc(Cl)c2Cl)cn1C,7,-6,16,-6,-4,-1
CNC(=O)C12CCC(C)(c3nc4cc(C)c(C)cc4nc31)C2(C)C (configuration not stated),2,1,-3,3,-1,0
CC(C)Cn1c(=O)c(C(=O)Nc2ccncc2)c(O)c2ccccc21,100*,-33,98*,-47,-20,1
CC(C)(C)OC(=O)NCCCCCNC(=O)c1nc[nH]c1C(=O)NCc1ccc(CNC(=O)OC(C)(C)C)cc1,33*,-38,54*,-17,2,34*
O=c1cc(CN2CCN(c3ccc(Cl)c(Cl)c3)CC2)c2c(ccc3ccccc32)o1,-2,4,-5,4,0,0
O=C1C=CC2C3C(=O)N(c4ccccc4)C(=O)C3C1N2Cc1ccccc1 (configuration not stated),14,0,31*,-5,3,5
CCc1ccc2c(c1)/C(=C/C(=O)c1cccs1)C(=O)N2,18,7,23,-19,25*,5
O=c1c(O)c(-c2cccs2)oc2ccc(Cl)cc12,31*,-22,32*,-18,66*,344*
CCNC(=O)CC1C(=O)N(CC)C(=S)N1NC(=O)c1ccccc1 (configuration not stated),29*,28*,21,17*,1,5
COc1ccc(NS(=O)(=O)c2ccc(O)c(NC(=O)c3ccc(S(=O)(=O)N4CCCC4)cc3)c2)cc1,6,-4,-5,-5,-2,4
CS(=O)(=O)c1ccc2nc(NC(=O)c3ccc(Cn4cc(Br)cn4)o3)sc2c1,28*,-11,5,-8,2,14
O=C(CSc1nc2ccccc2c(=O)n1Cc1ccco1)N1CCCCCC1,5,-4,5,13,0,0
O=C([C@H]1O[C@@H](n2ccc(=O)[nH]c2=O)[C@H](O)[C@@H]1O)N1CCSC1,6,-5,-4,-3,2,1
O=C(c1ccccc1)c1ccccc1N1C(=O)C=CC1=O,6,3,72*,-41,4,9
SMILES,M5 antag,CHRM5 PAM,CHRM4 antagonist,M4 PAM,CHRM5 agonist,CHRM4 agonist
COc1ccc(NC(=O)c2cccc(N3C(=O)C4CCC(C)CC4C3=O)c2)c(OC)c1 (configuration not stated),23,-6,9,-11,-1,11
CC(=O)Nc1cccc(-c2ccnc3c2CC(C)(C(=O)NCC2CC2)O3)c1 (configuration not stated),3,1,-2,1,1,0
NC(=O)C(c1ccccc1)C1CCCCC1 (configuration not stated),-3,0,-1,3,0,2
NC(Cc1ccc(Cl)cc1)c1csc(Nc2ccc(C(F)(F)F)cn2)n1 (configuration not stated),-4,1,5,13,3,15
COc1ccccc1OCCn1nc2ccccc2c1OC,-7,-3,-4,5,-2,6
CCCCCCCCN1C(=O)[C@H](CC(=O)NCc2ccc(OC)c(OC)c2)C[C@@]2(C(=O)OC)CCCCC=C12,-1,-11,-13,2,-4,1
CCN1C(=O)CC2(C[N+]3(C)CCC2CC3)C1=O (configuration not stated),53*,-17,4,-18,-6,1
COC(=O)c1[nH]c2ccc(F)cc2c1NS(=O)(=O)c1ccc(F)c(C)c1,20,-10,40*,-31,-5,5
Cc1c(CCOC(=O)c2ccccc2)sc[n+]1Cc1ccccc1,95*,-22,64*,-41,-8,-1
O=C(Nc1ccc2c(c1)OCO2)c1ccc2sc([C@H]3C[C@H](O)[C@@H](CO)O3)nc2c1,-4,-2,-19,16*,0,1
CCCCCCCCCCCCN1[C@@H](CC(=O)OC)c2cc(F)ccc2S1(=O)=O,7,-4,-5,30*,-1,2
COc1ccc(Cn2ccnc2)cc1Br,8,6,29*,1,-4,1
Cc1ccc(C(=O)CSC2=C(C#N)C(c3ccco3)CC(=O)N2)c(C)c1 (configuration not stated),3,-13,14,-14,47*,29
CC(=O)Nc1cccc(-c2ccnc3c2CC(C(=O)NCCC(F)(F)F)O3)c1 (configuration not stated),5,-3,-5,1,0,1
CC1=C(C)CS(=O)N(S(=O)(=O)c2ccc(Cl)cc2)C1 (configuration not stated),3,5,48*,-15,25*,10
c1ccc(Cn2nnnc2-c2ccco2)cc1,-20,14,4,37*,0,1
COc1ncnc2c1ncn2CCCN1CCN(C(=O)C2CC2)CC1,6,-1,-3,-2,1,1
CC(Oc1ccc2c(-c3ccccc3)cc(=O)oc2c1)C(=O)O (configuration not stated),12,-5,27*,-12,-1,0
